Test results from ChEMBL document CHEMBL1122774, “Tri- and tetrapeptide analogues of kinins as potential renal vasodilators” (J Med Chem, 1984).
Square brackets hold non-standard residues; d marks the D form. Peptide text beside a SMILES is read from it. * marks the point of attachment. ξ: configuration not given here. Butanoyl(4-(4-HOPh)) = O=C(CCCc1ccc(O)cc1)*; ξαMeY = CC(N)(Cc1ccc(O)cc1)C(=O)O; pNA = O=[N+]([O-])c1ccc(N*)cc1; ξαMeF = CC(N)(Cc1ccccc1)C(=O)O; Bz = O=C(c1ccccc1)*

Legend:
[1] = Average max percent decrease in RVR (renal vascular resistance) was determined.
How it was run: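 Secondary protocol in anesthetized dogs. Drug given as iv infusion at progressively increasing rates, each dose level for 5 min. The maximum effect is taken as the largest percent decrease in renal vascular resistance (RVR) reached with the compound. RVR is calculated as mean arterial blood pressure / mean renal blood flow.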

Canis familiaris [2] = experiment: In vivo percent change in renal blood flow at 30 ug/Kg/min.; type: functional, Canis lupus familiaris, Kidney
How it was run: (§1)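 Primary screen in anesthetized dogs (7-17 kg). Drug infused separately at 3, 30 and 300 µg/(kg min), each infusion lasting 5 min, at about 15-min intervals. Read-outs are renal blood flow, mean arterial blood pressure, heart rate, and RVR (MABP / mean RBF), as percent change. Significance thresholds are defined per number of dogs; n = 1-3 dogs.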

Canis familiaris [3] = experiment: In vivo percent change in canine heart rate at 3 ug/Kg/min.; type: functional, Canis lupus familiaris; how it was run: as §1
Canis familiaris [4] = experiment: In vivo percent change in canine heart rate at 30 ug/Kg/min.; type: functional, Canis lupus familiaris; how it was run: as §1
Canis familiaris [5] = experiment: In vivo percent change in canine heart rate at 300 ug/Kg/min.; type: functional, Canis lupus familiaris; how it was run: as §1
Canis familiaris [6] = experiment: In vivo percent change in canine mean arterial blood pressure (MABP) at 3 ug/Kg/min.; type: functional, Canis lupus familiaris; how it was run: as §1
Canis familiaris [7] = experiment: In vivo percent change in canine mean arterial blood pressure (MABP) at 30 ug/Kg/min.; type: functional, Canis lupus familiaris; how it was run: as §1
Canis familiaris [8] = experiment: In vivo percent change in canine mean arterial blood pressure (MABP) at 300 ug/Kg/min.; type: functional, Canis lupus familiaris; how it was run: as §1
Canis familiaris [9] = experiment: In vivo percent change in canine renal blood flow (RBF) at 3 ug/Kg/min.; type: functional, Canis lupus familiaris, Kidney; how it was run: as §1
Canis familiaris [10] = experiment: In vivo percent change in canine renal blood flow (RBF) at 300 ug/Kg/min.; type: functional, Canis lupus familiaris, Kidney; how it was run: as §1
Canis familiaris [11] = experiment: In vivo percent change in canine renal vascular resistance (RVR) at 3 ug/Kg/min.; type: functional, Canis lupus familiaris; how it was run: as §1
Canis familiaris [12] = experiment: In vivo percent change in canine renal vascular resistance (RVR) at 30 ug/Kg/min.; type: functional, Canis lupus familiaris; how it was run: as §1
Canis familiaris [13] = experiment: In vivo percent change in canine renal vascular resistance (RVR) at 300 ug/Kg/min.; type: functional, Canis lupus familiaris; how it was run: as §1
Canis familiaris [14] = experiment: Compound was evaluated for renal vasodilator activity and represented as ED15 (intravenous administration); type: functional; conditions: Canis lupus familiaris
How it was run: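 Secondary protocol in anesthetized dogs with iv infusion at progressively increasing rates, each level infused 5 min. Potency is the cumulative dose (µg/kg) that lowered renal vascular resistance (MABP / mean RBF) by 15%. Minimum change needed for significance (p = 0.95) is 16% for RVR.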

Canis familiaris [15] = experiment: Renal vasodilator activity in anesthetized dogs and percent change in heart rate (HR) was determined at 3 ug/kg min; type: functional, Canis lupus familiaris; how it was run: as §1
Canis familiaris [16] = experiment: Renal vasodilator activity in anesthetized dogs and percent change in heart rate (HR) was determined at 30 ug/kg min; type: functional, Canis lupus familiaris; how it was run: as §1
Canis familiaris [17] = experiment: Renal vasodilator activity in anesthetized dogs and percent change in heart rate (HR) was determined at 300 ug/kg min; type: functional, Canis lupus familiaris; how it was run: as §1
Canis familiaris [18] = experiment: Renal vasodilator activity in anesthetized dogs and percent change in mean arterial blood pressure (MABP) was determined at 3 ug/kg min; type: functional, Canis lupus familiaris; how it was run: as §1
Canis familiaris [19] = experiment: Renal vasodilator activity in anesthetized dogs and percent change in mean arterial blood pressure (MABP) was determined at 30 ug/kg min; type: functional, Canis lupus familiaris; how it was run: as §1
Canis familiaris [20] = experiment: Renal vasodilator activity in anesthetized dogs and percent change in mean arterial blood pressure (MABP) was determined at 300 ug/kg min; type: functional, Canis lupus familiaris; how it was run: as §1
Canis familiaris [21] = experiment: Renal vasodilator activity in anesthetized dogs and percent change in renal blood flow (RBF) was determined at 3 ug/kg min; type: functional, Canis lupus familiaris, Kidney; how it was run: as §1
Canis familiaris [22] = experiment: Renal vasodilator activity in anesthetized dogs and percent change in renal blood flow (RBF) was determined at 30 ug/kg min; type: functional, Canis lupus familiaris, Kidney; how it was run: as §1
Canis familiaris [23] = experiment: Renal vasodilator activity in anesthetized dogs and percent change in renal blood flow (RBF) was determined at 300 ug/kg min; type: functional, Canis lupus familiaris, Kidney; how it was run: as §1
Canis familiaris [24] = experiment: Renal vasodilator activity in anesthetized dogs and percent change in renal vascular resistance (RVR) was determined at 3 ug/kg min; type: functional, Canis lupus familiaris; how it was run: as §1
Canis familiaris [25] = experiment: Renal vasodilator activity in anesthetized dogs and percent change in renal vascular resistance (RVR) was determined at 300 ug/kg min; type: functional, Canis lupus familiaris; how it was run: as §1
Canis familiaris [26] = experiment: Renal vasodilator activity in anesthetized dogs and percent change in renal vascular resistance (RVR) was determined at 30 ug/kg min; type: functional, Canis lupus familiaris; how it was run: as §1
[27] = Ratio of ED30 of iliac vascular resistant (IVR) to the ED15 of RVR (renal vascular resistance); type: functional
How it was run: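 Anesthetized dogs in the secondary cumulative-infusion protocol, each dose level 5 min. Selectivity ratio is the dose giving a 30% change in iliac vascular resistance divided by the RVR ED15, the cumulative dose decreasing renal vascular resistance by 15%.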

Canis familiaris [28] = experiment: Renal vasodilator activity in anesthetized dogs and percent change in renal vascular resistance (RVR) was determined at 30 ug/Kg/min; type: functional, Canis lupus familiaris; how it was run: as §1
Canis familiaris [29] = experiment: In vivo percent change in canine renal blood flow (RBF) at 30 ug/Kg/min.; type: functional, Canis lupus familiaris, Kidney; how it was run: as §1

Molecule | Decrease [1] [%] | Change (Canis familiaris [2]) [%] | Change (Canis familiaris [3]) [%] | Change (Canis familiaris [4]) [%] | Change (Canis familiaris [5]) [%] | Change (Canis familiaris [6]) [%] | Change (Canis familiaris [7]) [%] | Change (Canis familiaris [8]) [%] | Change (Canis familiaris [9]) [%] | Change (Canis familiaris [10]) [%] | Change (Canis familiaris [11]) [%] | Change (Canis familiaris [12]) [%] | Change (Canis familiaris [13]) [%] | Change (Canis familiaris [28]) [%] | other results
H-RPPGFSPFR-OH [BRADYKININ] | 67 | – | – | – | – | – | – | – | – | – | – | – | – | – | –
CC(CN[C@@H](CCCN=C(N)N)C(=O)O)(Cc1ccccc1)NC(=O)[C@@H]1CCCN1 (stereo partly specified) | – | 8 | 0 | 4 | -7 | 1 | 1 | -5 | 0 | 7 | 1 | -6 | -11 | – | –
N=C(N)NCCC[C@H](NC(=O)[C@H](Cc1ccccc1)NC(=O)[C@@H]1CCCN1C(=O)c1ccccc1)C(=O)Nc1ccc([N+](=O)[O-])cc1 (Bz-Pro-Phe-Arg-pNA) | 20 | – | – | – | – | – | – | – | – | – | – | – | – | – | ED15 (Canis familiaris [14]): 0.297 mg/kg; Change (Canis familiaris [15]): 0%; Change (Canis familiaris [16]): -3%; Change (Canis familiaris [17]): -10%; Change (Canis familiaris [18]): 1.2%; Change (Canis familiaris [19]): 1.5%; Change (Canis familiaris [20]): -26.6%; Change (Canis familiaris [21]): 1.9%; Change (Canis familiaris [22]): 4.8%; Change (Canis familiaris [23]): 27%; Change (Canis familiaris [24]): 0%; Change (Canis familiaris [25]): -38.7%; Change (Canis familiaris [26]): -3%; Ratio [27]: > 20
N=C(N)NCCC[C@H](NC(=O)[C@@H]1Cc2ccccc2CN1C(=O)CCCc1ccc(O)cc1)C(=O)O | – | 2 | 1 | 0 | 0 | -1 | 1 | -2 | 7 | -12 | -6 | – | 11 | -1 | –
CC(Cc1ccccc1)(NC(=O)[C@@H]1CCCN1C(=O)c1ccccc1)C(=O)N1CCC[C@H]1C(=O)O (stereo partly specified) (Bz-Pro-[ξαMeF]-Pro-OH) | – | 0 | 3 | -6 | 0 | 0 | -5 | -4 | 4 | 0 | -4 | -5 | -4 | – | –
Cl.NCCCNC(=O)[C@H](Cc1ccccc1)NC(=O)[C@@H]1CCCN1C(=O)CCCc1ccccc1 | – | – | 0 | 0 | -5.3 | 0 | 0 | -2.7 | 0 | 6.5 | 0 | – | -8.9 | -3.8 | Change (Canis familiaris [29]): 5%
CC(Cc1ccc(O)cc1)(NC(=O)[C@@H]1CCCN1C(=O)CCCc1ccc(O)cc1)C(=O)NCC(=O)N1CCC[C@H]1C(=O)O (stereo partly specified) ({Butanoyl(4-(4-HOPh))}-P[ξαMeY]GP-OH) | 13 | 0.5 | -7 | 0 | -1.5 | -2 | 1 | 3 | 4 | 9 | -6 | – | -5.9 | -0.5 | –
N=C(N)NCCC[C@H](NC[C@H](Cc1ccccc1)NC(=O)[C@@H]1CCCN1)C(=O)O | – | – | -3 | 0 | 0 | 0 | 0 | -2 | 0 | 0 | 0 | -3 | -2 | – | Change (Canis familiaris [29]): 3%
COc1ccc(CC(C)(NC(=O)[C@@H]2CCCN2C(=O)CCCc2ccc(O)cc2)C(=O)NCCCN)cc1OC.Cl (stereo partly specified) | – | 16.5 | 0.5 | -1 | 1.5 | 1.5 | -2 | -1.5 | 13.5 | 10.5 | -11 | – | -10 | -15.5 | –
